We go through eleven compounds from ChEMBL document CHEMBL2040750, “Hybrids of ravuconazole: synthesis and biological evaluation” (2012).

Converted amounts (≈) assume the structure as drawn. The source made the active and inactive calls.

Holding throughout (format): functional
Assay [1] concerns Staphylococcus aureus. The assay is described as follows: Antibacterial activity Staphylococcus aureus NCIM 2079 at 100 ug/disc by agar-well diffusion assay. The settings on record: for zone of inhibition at 100 µg/disc: read-out: DIZ. A digest of the protocol: (§1)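 Agar-well diffusion screen against standard strains. Zone of inhibition is the read-out. Chloramphenicol, nystatin and ravuconazole were run as positive controls.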
In general terms: In agar diffusion tests the substance spreads into inoculated agar from a disc or well.

Assay [2] concerns Escherichia coli. Description: Antibacterial activity Escherichia coli NCIM 2109 at 100 ug/disc by agar-well diffusion assay. Conditions: for zone of inhibition at 100 µg/disc: read-out: DIZ. A digest of the protocol: as §1
Assay [3] relates to Bacillus subtilis. Description: Antibacterial activity Bacillus subtilis NCIM 2250 at 100 ug/disc by agar-well diffusion assay. Conditions: for zone of inhibition at 100 µg/disc: read-out: DIZ. A digest of the protocol: as §1
The subject of assay [4] is Pseudomonas aeruginosa. The assay is described as follows: Antibacterial activity Pseudomonas aeruginosa NCIM 2036 at 100 ug/disc by agar-well diffusion assay. Conditions: for zone of inhibition at 100 µg/disc: read-out: DIZ. A digest of the protocol: as §1
For assay [5], the system named is Aspergillus niger. Description: Antifungal activity Aspergillus niger NCIM 545 at 100 ug/disc by agar-well diffusion assay. The settings on record: for zone of inhibition at 100 µg/disc: read-out: DIZ. A digest of the protocol: as §1
Assay [6] concerns Candida albicans. Description: Antifungal activity Candida albicans NCIM 3471 at 100 ug/disc by agar-well diffusion assay. The settings on record: for zone of inhibition at 100 µg/disc: read-out: DIZ. A digest of the protocol: as §1
Assay [7] relates to Staphylococcus aureus. The assay is described as follows: Antibacterial activity Staphylococcus aureus NCIM 2079 after 24 hrs by NCCLS method. A digest of the protocol:
(§2)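 Broth microdilution MIC per NCCLS. Compounds dissolved in DMSO, serially diluted in growth medium, incubated at 37 °C. Read at 24 h for bacteria and 24–72 h for fungi. MIC90 taken as the first well with about 90% growth reduction relative to the drug-free well.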

Assay [8] concerns Escherichia coli. Description: Antibacterial activity Escherichia coli NCIM 2109 after 24 hrs by NCCLS method. A digest of the protocol: as §2
The test system of assay [9] is Bacillus subtilis. The assay is described as follows: Antibacterial activity Bacillus subtilis NCIM 2250 after 24 hrs by NCCLS method. A digest of the protocol: as §2
The subject of assay [10] is Pseudomonas aeruginosa. Description: Antibacterial activity Pseudomonas aeruginosa NCIM 2036 after 24 hrs by NCCLS method. A digest of the protocol:
as §2

Assay [11] deals with Aspergillus niger. Description: Antifungal activity Aspergillus niger NCIM 545 after 24 to 72 hrs by NCCLS method. A digest of the protocol: as §2
The subject of assay [12] is Candida albicans. The assay is described as follows: Antifungal activity Candida albicans NCIM 3471 after 24 to 72 hrs by NCCLS method. A digest of the protocol:
as §2

A word on the MIC: it is the smallest concentration in the dilution series that meets the test's criterion for growth inhibition. In the case of `O=[N+]([O-])c1ccc(-c2csc(N/N=C(/Cn3cncn3)c3ccc(Br)cc3)n2)cc1`, the “diameter of the inhibition zone (DIZ)” value with Staphylococcus aureus [1], in the assay on Bacillus subtilis [3], in the assay with Pseudomonas aeruginosa [4], in the assay on Aspergillus niger [5] and in the assay on Candida albicans [6] was “inactive” throughout. For the same compound, the zone of inhibition at 100 µg/disc in the assay on Escherichia coli [2] amounted to 14 mm. Further, the MIC result in the assay with Staphylococcus aureus [7], with Bacillus subtilis [9], with Pseudomonas aeruginosa [10], in the assay on Aspergillus niger [11] and in the assay on Candida albicans [12] was “inactive” each time. Also, in the assay with Escherichia coli [8] (NCIM 2109, 24 h), the MIC is more than 64 µg/mL.
For the compound `Fc1ccc(-c2csc(N/N=C(/Cn3cncn3)c3cc(C(F)(F)F)cc(C(F)(F)F)c3)n2)cc1`, the zone of inhibition at 100 µg/disc in the assay on Staphylococcus aureus [1] stood at 21.2 mm; in the assay on Bacillus subtilis [3], 9.77 mm; in the assay with Pseudomonas aeruginosa [4], 22.9 mm; in the assay on Aspergillus niger [5], 17.3 mm; with Candida albicans [6], 19.4 mm. Moreover, the “diameter of the inhibition zone (DIZ)” value with Escherichia coli [2] is “inactive”. The MIC against Staphylococcus aureus [7] (NCIM 2079, 24 h) is 64 µg/mL (≈ 124 µM); in the assay with Bacillus subtilis [9] (NCIM 2250, 24 h) it was more than 64 µg/mL; with Pseudomonas aeruginosa [10] (NCIM 2036, 24 h), 16 µg/mL (≈ 31.1 µM); with Aspergillus niger [11], 32 µg/mL (≈ 62.2 µM); in the assay on Candida albicans [12], more than 64 µg/mL. In addition, the MIC entry in the assay on Escherichia coli [8] was “inactive”.
In the case of `Brc1ccc(/C(Cn2cncn2)=N\Nc2nc(-c3ccc(Br)cc3)cs2)cc1`, the “diameter of the inhibition zone (DIZ)” value in the assay with Staphylococcus aureus [1], in the assay on Bacillus subtilis [3] and with Pseudomonas aeruginosa [4] was “inactive” each time. Further, the zone of inhibition at 100 µg/disc turned out to be 10.9 mm in the assay with Escherichia coli [2], 15.3 mm in the assay with Aspergillus niger [5] and 13.9 mm in the assay with Candida albicans [6]. For the same compound, the MIC result in the assay with Staphylococcus aureus [7], in the assay with Bacillus subtilis [9] and in the assay on Pseudomonas aeruginosa [10] was “inactive” throughout. The MIC in the assay on Escherichia coli [8] (NCIM 2109, 24 h) was more than 64 µg/mL; against Aspergillus niger [11] it was more than 64 µg/mL; in the assay on Candida albicans [12], more than 64 µg/mL.
As for `FC(F)(F)c1cc(-c2csc(N/N=C(/Cn3cncn3)c3ccc(Cl)cc3)n2)cc(C(F)(F)F)c1`, the zone of inhibition at 100 µg/disc with Staphylococcus aureus [1] came out at 11.2 mm; in the assay on Escherichia coli [2], 15.6 mm; in the assay on Pseudomonas aeruginosa [4], 26.1 mm; in the assay with Aspergillus niger [5] it was 8.66 mm; in the assay on Candida albicans [6] it was 20.7 mm. Besides, the “diameter of the inhibition zone (DIZ)” value in the assay with Bacillus subtilis [3] is “inactive”. Further, the MIC was more than 64 µg/mL in the assay on Staphylococcus aureus [7] (NCIM 2079, 24 h); more than 64 µg/mL with Escherichia coli [8] (NCIM 2109, 24 h); 32 µg/mL (≈ 60.3 µM) in the assay with Pseudomonas aeruginosa [10] (NCIM 2036, 24 h); more than 64 µg/mL against Aspergillus niger [11]; 32 µg/mL (≈ 60.3 µM) against Candida albicans [12]. For the same compound, in the assay on Bacillus subtilis [9], the MIC entry is “inactive”.
Turning to `C[C@@H](c1nc(-c2ccc(C#N)cc2)cs1)[C@](O)(Cn1cncn1)c1ccc(F)cc1F` [RAVUCONAZOLE], the “diameter of the inhibition zone (DIZ)” value in the assay on Staphylococcus aureus [1], in the assay on Escherichia coli [2], in the assay on Bacillus subtilis [3] and in the assay with Pseudomonas aeruginosa [4] was “inactive” throughout. The zone of inhibition at 100 µg/disc was 20.2 mm in the assay on Aspergillus niger [5] and 28.6 mm in the assay with Candida albicans [6]. Moreover, the MIC entry in the assay on Staphylococcus aureus [7], in the assay on Escherichia coli [8], with Bacillus subtilis [9] and in the assay on Pseudomonas aeruginosa [10] was “inactive” each time. Besides, the values for the MIC against Aspergillus niger [11] and against Candida albicans [12] were 32 µg/mL (≈ 73.1 µM) and 1 µg/mL (≈ 2.29 µM), respectively.
As for `O=[N+]([O-])c1ccc(-c2csc(N/N=C(/Cn3cncn3)c3ccc(F)cc3)n2)cc1`, the “diameter of the inhibition zone (DIZ)” value in the assay on Staphylococcus aureus [1], with Bacillus subtilis [3], in the assay on Pseudomonas aeruginosa [4] and in the assay with Candida albicans [6] was “inactive” throughout. The zone of inhibition at 100 µg/disc with Escherichia coli [2] amounted to 10.9 mm; in the assay with Aspergillus niger [5], 9.44 mm. The MIC result in the assay with Staphylococcus aureus [7], in the assay with Bacillus subtilis [9], in the assay with Pseudomonas aeruginosa [10] and in the assay on Candida albicans [12] was “inactive” each time. Besides, the MIC is more than 64 µg/mL in the assay on Escherichia coli [8] (NCIM 2109, 24 h) and more than 64 µg/mL in the assay with Aspergillus niger [11].
On to `FC(F)(F)c1cc(/C(Cn2cncn2)=N\Nc2nc(-c3ccc(Cl)cc3)cs2)cc(C(F)(F)F)c1`, for which the “diameter of the inhibition zone (DIZ)” value with Staphylococcus aureus [1] and in the assay with Bacillus subtilis [3] was “inactive” in each case. For the same compound, the zone of inhibition at 100 µg/disc in the assay with Escherichia coli [2] amounted to 13.2 mm; in the assay with Pseudomonas aeruginosa [4], 26.8 mm; in the assay on Aspergillus niger [5] it was 19.1 mm; in the assay with Candida albicans [6], 17.6 mm. Also, the MIC entry in the assay with Staphylococcus aureus [7] and in the assay with Bacillus subtilis [9] was “inactive” throughout. For the same compound, the MIC is more than 64 µg/mL in the assay with Escherichia coli [8] (NCIM 2109, 24 h); 32 µg/mL (≈ 60.3 µM) against Pseudomonas aeruginosa [10] (NCIM 2036, 24 h); 16 µg/mL (≈ 30.1 µM) with Aspergillus niger [11]; 32 µg/mL (≈ 60.3 µM) in the assay on Candida albicans [12].
Regarding `O=[N+]([O-])c1ccc(-c2csc(N/N=C(/Cn3cncn3)c3ccc(Cl)cc3)n2)cc1`, the “diameter of the inhibition zone (DIZ)” value in the assay with Staphylococcus aureus [1] and in the assay on Pseudomonas aeruginosa [4] was “inactive” in each case. In addition, the zone of inhibition at 100 µg/disc came out at 10.6 mm in the assay with Escherichia coli [2], 12.2 mm in the assay with Bacillus subtilis [3], 14.5 mm in the assay on Aspergillus niger [5] and 11.7 mm in the assay with Candida albicans [6]. Also, the MIC entry in the assay with Staphylococcus aureus [7] and in the assay with Pseudomonas aeruginosa [10] was “inactive” throughout. Moreover, the MIC against Escherichia coli [8] (NCIM 2109, 24 h) was more than 64 µg/mL; against Bacillus subtilis [9] (NCIM 2250, 24 h), more than 64 µg/mL; in the assay with Aspergillus niger [11], more than 64 µg/mL; with Candida albicans [12] it was more than 64 µg/mL.
As for `Fc1ccc(/C(Cn2cncn2)=N\Nc2nc(-c3cc(C(F)(F)F)cc(C(F)(F)F)c3)cs2)cc1`, the “diameter of the inhibition zone (DIZ)” value in the assay with Staphylococcus aureus [1], in the assay on Bacillus subtilis [3] and in the assay with Candida albicans [6] was “inactive” in each case. The zone of inhibition at 100 µg/disc is 14.9 mm in the assay with Escherichia coli [2], 23.9 mm with Pseudomonas aeruginosa [4] and 13.8 mm with Aspergillus niger [5]. In addition, the MIC entry with Staphylococcus aureus [7], with Bacillus subtilis [9] and with Candida albicans [12] was “inactive” throughout. Besides, the MIC was more than 64 µg/mL in the assay with Escherichia coli [8] (NCIM 2109, 24 h); 32 µg/mL (≈ 62.2 µM) against Pseudomonas aeruginosa [10] (NCIM 2036, 24 h); 64 µg/mL (≈ 124 µM) against Aspergillus niger [11].
Take `Clc1ccc(/C(Cn2cncn2)=N\Nc2nc(-c3ccc(Cl)cc3)cs2)cc1`: the zone of inhibition at 100 µg/disc with Staphylococcus aureus [1] was determined as 18.8 mm; in the assay with Escherichia coli [2] it was 9.65 mm; with Pseudomonas aeruginosa [4], 28.9 mm; with Aspergillus niger [5], 19.5 mm; in the assay with Candida albicans [6], 20.4 mm. In addition, in the assay with Bacillus subtilis [3], the “diameter of the inhibition zone (DIZ)” value was “inactive”. The MIC was 64 µg/mL (≈ 149 µM) in the assay with Staphylococcus aureus [7] (NCIM 2079, 24 h); more than 64 µg/mL against Escherichia coli [8] (NCIM 2109, 24 h); 16 µg/mL (≈ 37.3 µM) against Pseudomonas aeruginosa [10] (NCIM 2036, 24 h); 32 µg/mL (≈ 74.5 µM) against Aspergillus niger [11]; 32 µg/mL (≈ 74.5 µM) against Candida albicans [12]. Moreover, the MIC result with Bacillus subtilis [9] is “inactive”.
With `Fc1ccc(-c2csc(N/N=C(/Cn3cncn3)c3ccc(Br)cc3)n2)cc1`, the zone of inhibition at 100 µg/disc in the assay on Staphylococcus aureus [1] was 15.5 mm; in the assay on Bacillus subtilis [3] it was 20.3 mm; in the assay on Aspergillus niger [5], 11.9 mm; in the assay on Candida albicans [6], 14.4 mm. For the same compound, the “diameter of the inhibition zone (DIZ)” value with Escherichia coli [2] and in the assay on Pseudomonas aeruginosa [4] was “inactive” each time. Besides, the minimal inhibitory concentration (MIC) in the assay on Staphylococcus aureus [7] (NCIM 2079, 24 h) is 64 µg/mL (≈ 140 µM); in the assay on Bacillus subtilis [9] (NCIM 2250, 24 h), 32 µg/mL (≈ 70 µM); with Aspergillus niger [11], more than 64 µg/mL; in the assay with Candida albicans [12] it was 64 µg/mL (≈ 140 µM). The MIC result with Escherichia coli [8] and with Pseudomonas aeruginosa [10] was “inactive” throughout.
